Screens: PubChem BioAssay, several laboratories
DDE Tn7 FP inh: inhibitors of Tn7 peptide binding to human fibrin DD(E). inhibition, % at 8.3 µM. hit rate 0.13% among 370,000. AID 720508. FP displacement of FITC-Tn7 peptide from fibrin DD(E); 0% = median of compound wells per plate;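 active means inhibition above the mean of compounds falling within the control limits plus 3 SD of them, cut at about 14% in these data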;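 further: 0% = plate median of compound wells and 100% = 10 µM Aha-Tn7 peptide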
Target sequence (P02675 whole entry, looked up): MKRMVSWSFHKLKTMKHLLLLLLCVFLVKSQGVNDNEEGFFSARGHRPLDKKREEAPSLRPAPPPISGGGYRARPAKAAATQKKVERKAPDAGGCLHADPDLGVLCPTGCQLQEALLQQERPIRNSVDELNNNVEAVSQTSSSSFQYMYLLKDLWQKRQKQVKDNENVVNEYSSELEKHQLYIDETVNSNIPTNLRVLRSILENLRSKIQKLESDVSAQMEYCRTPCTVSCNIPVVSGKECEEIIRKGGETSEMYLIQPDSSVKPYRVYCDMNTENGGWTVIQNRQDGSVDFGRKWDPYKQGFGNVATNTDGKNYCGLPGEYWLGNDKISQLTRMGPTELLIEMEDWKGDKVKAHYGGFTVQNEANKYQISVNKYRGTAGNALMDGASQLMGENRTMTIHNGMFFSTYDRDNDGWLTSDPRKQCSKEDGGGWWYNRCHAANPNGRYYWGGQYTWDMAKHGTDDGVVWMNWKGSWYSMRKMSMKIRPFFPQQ
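Assay system: Human clot-derived fibrin DD(E) complex | Buffer or medium: Tris/NaCl/CaCl2 buffer, pH 7.8 | Repeats: One replicate per compound | Benchmarks: Aha-Tn7 high control | Measure: % inhibition scaled between sample-field median and high-control FP | Schedule: 10 min plus 3 h, room temperature | Signal: Fluorescence polarization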
CRFBP-R2 agonist: agonists of human CRF-binding protein/CRF-R2 receptor complex. HEK293 CRF-R2/CRF-BP, calcium dye fluorescence (FLIPR); percent of saturating CRF peptide response. activation, % at 13.2 µM. hit rate 0.46% among 350,000;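 active means activation of at least 50%, plus an integration ratio under a set limit after plate pattern correction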;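 further: plate controls were neutral control wells without compound for no effect and CRF at EC100 for full effect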
CRFBP-R2 block: CRF-BP/CRF-R2 complex antagonism | HEK293 CRF-R2/CRF-BP, CRF-induced calcium fluorescence | inhibition, % at 11.8 µM | hit rate 0.59% among 350,000;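 active means inhibition of the ligand-induced calcium signal above about 50% at the single tested concentration, limit read from the data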
Tn6 DDE FP: disrupts Tn6 cyclic peptide binding to fibrin D-Dimer-E complex; P02675; Fibrin DD(E) TRITC-Tn6 fluorescence polarization displacement; inhibition, % at 8.3 µM; hit rate 0.21% among 370,000;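 active means inhibition above a per-campaign cutoff: mean of compounds within control limits plus 3 SD, cut at about 15% in these data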;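 further: 0% = median of all compound wells on the plate and 100% = blocking peptide control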
* = called active by the depositor. Hits are enriched below; roughly 1.3% of the tested compounds scored in any of these assays.

Cc1nn(-c2ccccc2)c2sc(C(=O)NC3CCCCCC3)cc12 was read as DDE Tn7 FP inh 3 and Tn6 DDE FP 1.
For COC(=O)[C@]12C[C@H](CC(=O)N3CCN(C(=O)C4CC4)CC3)C(=O)N(Cc3ccc(Cl)cc3Cl)C1=C[C@H](C(C)(C)C)O[C@@H]2C the results were DDE Tn7 FP inh -2 and Tn6 DDE FP -2.
For CC(=O)C1=C(O)C(=O)N(Cc2ccccc2)C1c1ccc(F)cc1 (stereo not given) the results were DDE Tn7 FP inh 0, CRFBP-R2 agonist 0, CRFBP-R2 block 56* and Tn6 DDE FP 5.
Screening O=C(O)c1cccc2cccc(-c3c4ccc(=O)c(O)c-4oc4c(O)c(O)ccc34)c12 returned DDE Tn7 FP inh 5, CRFBP-R2 agonist -3, CRFBP-R2 block 51* and Tn6 DDE FP -7.
Screening C=CCn1c(Cc2cccs2)nnc1SCC(=O)Nc1ccc2c(c1)OCO2 returned DDE Tn7 FP inh 0 and Tn6 DDE FP 3.
For O=C(O)c1ccc(/C=C2/SC(=S)N(Cc3ccccc3)C2=O)cc1 the results were DDE Tn7 FP inh 12, CRFBP-R2 agonist -3, CRFBP-R2 block 22 and Tn6 DDE FP -9.
For COc1ccc(C(C(=O)NC2CCCCC2)N(Cc2cccs2)C(=O)Cc2c[nH]c3ccccc23)cc1OC (stereo not given) the results were DDE Tn7 FP inh 4, CRFBP-R2 agonist 3, CRFBP-R2 block 52* and Tn6 DDE FP -3.
`CCn1c(C)nc2cc(C(=O)N/N=C/c3ccc(O)cc3)ccc21` gave DDE Tn7 FP inh 3, CRFBP-R2 agonist 1, CRFBP-R2 block -14 and Tn6 DDE FP -15.
`COc1ccc2cc(-c3cccc4[nH]cc(C)c34)ccc2c1` gave DDE Tn7 FP inh 6 and Tn6 DDE FP 10.
Screening COc1ccc(-c2nnn3c2Cn2c4ccccc4c(=O)n2[C@@H](C(C)C)C3)cc1 returned DDE Tn7 FP inh 3 and Tn6 DDE FP -3.
CCCCC(=O)N[C@H]1CC[C@@]23CCCN2C(=O)CCC[C@H]3[C@H]1CCC was read as DDE Tn7 FP inh -1 and Tn6 DDE FP 5.
O=C(COC(=O)c1ccncc1)Nc1cc(S(=O)(=O)N2CCOCC2)ccc1Cl was read as DDE Tn7 FP inh -3, CRFBP-R2 agonist -2, CRFBP-R2 block 67* and Tn6 DDE FP 9.
For COC(=O)C1=C(C)N(Cc2ccccc2)C(=S)N[C@H]1c1cccc(F)c1 the results were DDE Tn7 FP inh 9, CRFBP-R2 agonist 0, CRFBP-R2 block 55* and Tn6 DDE FP -5.
For Cc1cccc(N2C(=O)c3cccc4cccc(c34)C2=O)c1 the results were DDE Tn7 FP inh 4, CRFBP-R2 agonist -7, CRFBP-R2 block 11 and Tn6 DDE FP -1.
`CCOC(=O)C1=C(O)/C(=C/c2cn(CC(=O)NCC3CCCO3)c3ccccc23)SC1=Nc1ccc(C)cc1` (stereo not given) gave CRFBP-R2 agonist 61* and CRFBP-R2 block -18.
Screening COc1cc(NC(=O)CSc2nc3ccccc3n2-c2ccccc2)c(C)cc1[N+](=O)[O-] returned DDE Tn7 FP inh 1, CRFBP-R2 agonist -2, CRFBP-R2 block 55* and Tn6 DDE FP -1.
O=c1c2ccccc2nc(-c2ccc(Cl)c(Cl)c2)n1O was read as DDE Tn7 FP inh -1, CRFBP-R2 agonist 55*, CRFBP-R2 block 19 and Tn6 DDE FP 2.
CC(c1ccccc1C(O)(c1ccccc1)c1ccccc1)N(C)C (stereo not given) was read as DDE Tn7 FP inh -11, CRFBP-R2 agonist 93*, CRFBP-R2 block -63 and Tn6 DDE FP -1.
For COc1ccc(S(=O)(=O)N(CC(C)C)C2CCS(=O)(=O)C2)cc1OC (stereo not given) the results were DDE Tn7 FP inh 1, CRFBP-R2 agonist 0, CRFBP-R2 block 71* and Tn6 DDE FP -6.
CCC(CC)C(=O)c1c[nH]c(C(=O)NCc2ccccc2OC)c1 was read as DDE Tn7 FP inh 3, CRFBP-R2 agonist -7, CRFBP-R2 block -10 and Tn6 DDE FP -9.
For Fc1cccc(CO/N=C/c2c(-c3ccccc3)nc3ccc(Cl)cn23)c1 the results were DDE Tn7 FP inh 5, CRFBP-R2 agonist 8, CRFBP-R2 block -8 and Tn6 DDE FP 2.
Screening CCCCNC(=O)C1(C(=O)c2ccc(OC)cc2)CC(C(=O)OCC)=NO1 (stereo not given) returned DDE Tn7 FP inh -13 and Tn6 DDE FP 3.
Screening C[C@H](O)[C@@H]1CN2CCc3c([nH]c4cccc(-c5ccccc5)c34)[C@@H]2C[C@@H]1N(C)CC1CCCCC1 returned DDE Tn7 FP inh -2 and Tn6 DDE FP 1.
`CCCCCN1C(=O)/C(=C/c2c(N3CCc4ccccc4C3)nc3ccccn3c2=O)SC1=S` gave DDE Tn7 FP inh -7, CRFBP-R2 agonist 3, CRFBP-R2 block -28 and Tn6 DDE FP 1.
`CC(=O)N1N=C(C)CC1c1ccc(OCc2ccccc2)cc1` (stereo not given) gave DDE Tn7 FP inh -1, CRFBP-R2 agonist -5, CRFBP-R2 block 52* and Tn6 DDE FP 0.
For CC(C)(C)N(Cc1cn(Cc2ccccc2)nn1)S(=O)(=O)c1ccccc1Br the results were DDE Tn7 FP inh -2 and Tn6 DDE FP -2.
Screening Nc1ccc2c3c(cccc13)C(=O)N(c1ccccc1)C2=O returned DDE Tn7 FP inh -3, CRFBP-R2 agonist 235*, CRFBP-R2 block -227 and Tn6 DDE FP 11.
CCC(=O)Nc1cc(Cl)ccc1N1CCN(C(=O)CC)CC1 was read as DDE Tn7 FP inh 3, CRFBP-R2 agonist -1, CRFBP-R2 block 81* and Tn6 DDE FP 0.
`CC12CCC(C(=O)Nc3ncc([N+](=O)[O-])s3)(OC1=O)C2(C)C` (stereo not given) gave CRFBP-R2 agonist 11 and CRFBP-R2 block 63*.
COC[C@@H]1CCCN1c1cccc2c1S(=O)(=O)N(C1CC1)CCCO2 was read as DDE Tn7 FP inh -8 and Tn6 DDE FP -4.
O=c1[nH]c(SCc2n[nH]c(=S)n2-c2ccccc2)nc2sc3c(c12)CCC3 was read as DDE Tn7 FP inh 2, CRFBP-R2 agonist -1, CRFBP-R2 block 93* and Tn6 DDE FP 3.
`Nc1ccn([C@@H]2O[C@H](C(=O)NCC(=O)N3CCOCC3)[C@@H](O)[C@H]2O)c(=O)n1` gave DDE Tn7 FP inh 3 and Tn6 DDE FP 3.
`CCCCOc1ccc(OC(=O)Nc2cc(Cl)ccc2OC)cc1` gave DDE Tn7 FP inh 9, CRFBP-R2 agonist -6, CRFBP-R2 block 81* and Tn6 DDE FP 7.
For O=C(CN1CCCC1)Nc1ccccc1Sc1ccccc1 the results were DDE Tn7 FP inh 0, CRFBP-R2 agonist 52*, CRFBP-R2 block -67 and Tn6 DDE FP 6.
Cc1cc(C)cc(NC(=O)Cn2nnc(C(=O)NCc3ccc(F)cc3)c2N)c1 was read as DDE Tn7 FP inh -2, CRFBP-R2 agonist 6, CRFBP-R2 block 76* and Tn6 DDE FP -8.
For Cc1ccc(NC2=C(Cl)C(=O)c3ccccc3C2=O)cc1 the results were DDE Tn7 FP inh 6, CRFBP-R2 agonist -1, CRFBP-R2 block 91* and Tn6 DDE FP 2.
